{"data": "Assay results of several laboratories", "target": "Epithelial discoidin domain-containing receptor 1 (DDR1, Homo sapiens, UniProt Q08345)", "note": "Lines come from different studies, so protocols differ."}
{"Structure (SMILES)": "COc1cnc(Nc2cccc(S(N)(=O)=O)c2)nc1N1CCN(c2ccccc2)CC1", "effect on": "binding", "technique": "competition with immobilised ligand", "tested at": "1 µM", "remaining binding": "93%"}
{"Structure (SMILES)": "CS(=O)(=O)N1CCCC(NC(=O)[C@H](CCC2CCCCC2)NC(=O)c2ccc(CNc3ncnc4c3nnn4-c3ccccc3)cc2)C1 (stereo partly drawn)", "effect on": "cell-free assay", "technique": "competition with immobilised ligand", "tested at": "0.1 µM", "remaining binding": "89%"}
{"Structure (SMILES)": "O=C(c1ccc(Nc2ncc(Cl)c(-c3ccc(Cl)s3)n2)cc1)N1CCC(N2CCCC2)CC1", "effect on": "binding", "technique": "competition with immobilised ligand", "tested at": "1 µM", "remaining binding": "12%"}
{"Structure (SMILES)": "O=C(Nc1c[nH]nc1C(=O)NC1CCNCC1)c1cc(F)cc(F)c1", "effect on": "binding", "technique": "competition with immobilised ligand", "tested at": "1 µM", "remaining binding": "100%"}
{"Structure (SMILES)": "COc1ncc2cc3ccccc3nc2c1C#N", "effect on": "cell-free assay", "technique": "competition with immobilised ligand", "tested at": "5 µM", "remaining binding": "85%"}
{"Structure (SMILES)": "C=CC(=O)N1CCC(C(=O)NCC(=O)N2CCN(c3nc(-c4cnc(N)nc4C(F)F)nc(N4CCOCC4)n3)CC2)CC1", "effect on": "binding", "technique": "competition with immobilised ligand", "tested at": "1 µM", "remaining binding": "100%"}
{"Structure (SMILES)": "O=c1nc(-c2ccccn2)sc2ccccc12", "effect on": "cell-free assay", "technique": "competition with immobilised ligand", "tested at": "1 µM", "remaining binding": "85%"}
{"Structure (SMILES)": "O=C(NCCCN1CCOCC1)c1ccc(Nc2ncc(Cl)c(-c3ccc(Cl)s3)n2)cc1", "effect on": "binding", "technique": "competition with immobilised ligand", "tested at": "1 µM", "remaining binding": "84%"}
{"Structure (SMILES)": "Nc1ncc2c(n1)-c1c([nH]c3ccc(C#CC4CC4)cc13)CCCC2", "effect on": "binding", "technique": "competition with immobilised ligand", "tested at": "1 µM", "remaining binding": "100%"}
{"Structure (SMILES)": "CN(c1nccc(-c2cnn3ncccc23)n1)C1CC1", "effect on": "binding", "tested at": "1 µM", "remaining binding": "80%"}
{"Structure (SMILES)": "CNC(=O)Nc1ccc2c(c1)CC[C@@]21OC(=O)N(CC(=O)N(Cc2ccc(F)cc2)[C@@H](C)C(F)(F)F)C1=O", "effect on": "cell-free assay", "technique": "competition with immobilised ligand", "tested at": "1 µM", "remaining binding": "100%"}
{"Structure (SMILES)": "C[C@@H]1CCN(c2nccc(-c3cnn4ncccc34)n2)C1", "effect on": "binding", "tested at": "1 µM", "remaining binding": "100%"}
{"Structure (SMILES)": "CCCOc1ccc([C@H]2[C@H](C(=O)O)[C@@H](c3ccc4c(c3)OCO4)CN2CC(=O)Nc2c(CC)cccc2CC)cc1", "effect on": "cell-free assay", "technique": "competition with immobilised ligand", "tested at": "1 µM", "remaining binding": "100%"}
{"Structure (SMILES)": "N[C@H]1CCN(c2nccc(-c3cnn4ncccc34)n2)C1", "effect on": "binding", "tested at": "1 µM", "remaining binding": "100%"}
{"Structure (SMILES)": "O=C(NCCCN1CCOCC1)c1ccc(Nc2nccc(-c3cc4ccccc4s3)n2)cc1", "effect on": "binding", "technique": "competition with immobilised ligand", "tested at": "1 µM", "remaining binding": "20%"}
{"Structure (SMILES)": "c1cnn2ncc(-c3ccnc(N4CCC45COC5)n3)c2c1", "effect on": "binding", "tested at": "1 µM", "remaining binding": "82%"}
{"Structure (SMILES)": "c1cncc(-c2cccc(Nc3nccc(NC4CCCCC4)n3)c2)c1", "effect on": "binding", "technique": "competition with immobilised ligand", "tested at": "10 µM", "remaining binding": "27%"}
{"Structure (SMILES)": "F[C@@H]1CCN(c2nccc(-c3cnn4ncccc34)n2)C1", "effect on": "binding", "tested at": "1 µM", "remaining binding": "83%"}
{"Structure (SMILES)": "CC(=O)c1c(NS(C)(=O)=O)c2cc(-c3ccc(Cl)cc3)c(-c3ccc(Cl)cc3Cl)nc2n(C)c1=O", "effect on": "cell-free assay", "technique": "competition with immobilised ligand", "tested at": "1 µM", "remaining binding": "100%"}
{"Structure (SMILES)": "CC1CCCN1c1nccc(-c2cnn3ncccc23)n1 (stereo not drawn)", "effect on": "binding", "tested at": "1 µM", "remaining binding": "94%"}
{"Structure (SMILES)": "O=C(O)c1cc(-c2ccc(C3CCNCC3)cc2)c2ccc(-c3ccc(C(F)(F)F)cc3)cc2c1", "effect on": "cell-free assay", "technique": "competition with immobilised ligand", "tested at": "1 µM", "remaining binding": "100%"}
